Key:
Assay type in all cases: functional
Homo sapiens [1] = organism: Homo sapiens; assay: Percent ibuprofen detected after 6 hr incubation in human plasma.
Method in brief: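 Compound (0.0438 µmol) in 5 µL acetonitrile added to 495 µL human plasma at 37 °C and incubated 6 h. Diluted with acetonitrile containing 0.1% TFA and centrifuged (9600g, 15 min). […] Expressed as %, mean ± SEM.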

[2] = Antiaggregatory effect against arachidonic acid induced platelet aggregation from the human platelet rich plasma(PRP) in the presence of oxyhemoglobin (HbO2)
Method in brief: (§1)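 Human citrated blood spun at 200g for 20 min to give PRP. Compound or DMSO (maximum 0.5%) added 10 min before arachidonic acid (0.5-1 mM, chosen to give 85-95% of maximal aggregation). Oxyhaemoglobin 40 µM final added 12 min before the activator. Light transmission read for 5 min at 37 °C with stirring. […] Mean ± SEM, n = 5.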

Rattus norvegicus [3] = assay: Percent inhibition of paw volume increase in carrageenan-induced rat after a dose of 120 mg/kg was administered and observed after 6 hours of incubation
Rattus norvegicus [4] = assay: Percent inhibition of paw volume increase in carrageenan-induced rat after a dose of 120 mg/kg was administered and observed after 4 hours of incubation
Rattus norvegicus [5] = assay: Alcerogenic property after intragastric administration to conscious rats for 6 hrs
Method in brief: (§2)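 Male Wistar rats (180-200 g), fasted 24 h with water allowed, groups of n = 6. […] Killed 6 h after dosing. Stomachs opened along the lesser curvature and examined under a stereomicroscope. Each haemorrhagic lesion was scored by greatest length (<1 mm = 1; 1-2 mm = 2; >2 mm = length in mm). Summed as lesion index, mean ± SEM.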

Homo sapiens [6] = organism: Homo sapiens; assay: Percent ibuprofen detected after 2 hr incubation in acidic medium (pH=1) […]
Method in brief: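 Compound (0.25 mM) in acetonitrile added to HCl solution at pH 1, 37 °C, incubated 2 h.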

Homo sapiens [7] = organism: Homo sapiens; assay: Compound was evaluated for nitric oxide release (stimulate nitric oxide synthase) in human plasma
Rattus norvegicus [8] = assay: Ulcerogenic property after intragastric administration to conscious rats for 6 hrs; method in brief: as §2
[9] = Antiaggregatory effect against arachidonic acid induced platelet aggregation from the human platelet rich plasma(PRP) in the presence of oxyheamoglobin(HbO2, 40 uM); method in brief: as §1
Rattus norvegicus [10] = assay: Percent inhibition of paw volume increase in carrageenan-induced rat after a dose of 40 mg/kg was administered and observed after 6 hours of incubation
Rattus norvegicus [11] = assay: Ulcerogenic property after intragastric administration to conscious rats after 6 hours of incubation; method in brief: as §2
Rattus norvegicus [12] = assay: Percent inhibition of paw volume increase in carrageenan-induced rat after a dose of 40 mg/kg was administered and observed after 4 hours of incubation

| SMILES | Ibuprofen (Homo sapiens [1]) [%] | IC50 [2] [µM] | inhibition in vivo at 120 mg/kg (Rattus norvegicus [3]) [%] | inhibition in vivo at 120 mg/kg (Rattus norvegicus [4]) [%] | Lesion index (Rattus norvegicus [5]) [mm] | Ibuprofen (Homo sapiens [6]) [%] | NO2- (mol/mol) (Homo sapiens [7]) [%] | Lesion index (Rattus norvegicus [8]) [mm] | IC50 [9] [µM] | inhibition in vivo at 40 mg/kg (Rattus norvegicus [10]) [%] | Lesion index (Rattus norvegicus [11]) [mm] | inhibition in vivo at 40 mg/kg (Rattus norvegicus [12]) [%] |
| --- | --- | --- | --- | --- | --- | --- | --- | --- | --- | --- | --- | --- |
| CC(C)Cc1ccc(C(C)C(=O)OCCCO[N+](=O)[O-])cc1 (stereo not given) | 27.1 | 57.5 | 40 | 41.8 | 0.7 | 22.3 | 3.2 | – | – | – | – | – |
| CC(C)Cc1ccc(C(C)C(=O)OCCCOc2nonc2Sc2ccccc2)cc1 (stereo not given) | 8.9 | – | 54.4 | 48.3 | – | 6.1 | – | 1.3 | – | – | – | – |
| CC(C)Cc1ccc(C(C)C(=O)OCCCOc2no[n+]([O-])c2Sc2ccccc2)cc1 (stereo not given) | 35.6 | – | 36.2 | 40.7 | – | 6.5 | 9.5 | 0 | – | – | – | – |
| CC(C)Cc1ccc(C(C)C(=O)OCCCOc2no[n+]([O-])c2S(=O)(=O)c2ccccc2)cc1 (stereo not given) | 46.8 | – | – | – | – | 12.9 | 34.7 | – | 2.69 | 41.5 | 0 | 37.4 |
| CCCOC(=O)C(C)c1ccc(CC(C)C)cc1 (stereo not given) | 22.9 | – | – | – | – | 11.7 | – | 3.8 | – | 49.6 | – | 37.6 |
| CC(C)Cc1ccc(C(C)C(=O)OCCCOc2nonc2S(=O)(=O)c2ccccc2)cc1 (stereo not given) | 26 | – | – | – | – | 13 | – | 5.7 | – | 63.3 | – | 52.8 |

From ChEMBL document CHEMBL1134631 (J Med Chem, 2001)
